Active and inactive are the calls of the source. The rule behind the calls is not given here.
Columns and labels:
Trypanosoma cruzi [1] = test: Antitrypanosomal activity against Trypanosoma cruzi infected in African green monkey Vero cells assessed as reduction in number of trypomastigotes measured up to 10 days by Giemsa staining based hemocytometry; type: functional; conditions: time day <=10
Procedure, shortened: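 Vero cells infected with metacyclic forms (10:1) were exposed to one concentration per compound immediately after infection for 12 h at 37 °C, 5% CO2. After washing, cultures were kept 10 days with fresh medium every 48 h. Every 48 h, % infected cells and amastigotes per infected cell (200 Giemsa-stained cells) and medium trypomastigotes (Neubauer) were scored. Means of three experiments.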

Trypanosoma cruzi [2] = test: (§1) Antitrypanosomal activity against Trypanosoma cruzi Arequipa trypomastigotes infected in BALB/c mouse assessed as reduction in parasitemia level in heart measured during acute phase (days 0 to 40 post infection) at 50 to 100 mg/kg, po dosed on alternating days (7 to 15 days post infection) by PCR analysis; type: functional, organism-based; conditions: dose 50-100 mg/kg
[3] = Genotoxicity in Salmonella typhimurium TA1535 at 0.03 to 2.25 ug/plate incubated for 48 hrs in presence of liver S9 fraction by Ames test; type: toxicity, subcellular; conditions: salmonella enterica subsp. enterica serovar typhimurium, s9, 48 h
Procedure, shortened: (§2)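 Preincubation Ames assay. […] Top agar with trace histidine/biotin (0.05 mM each) was added and poured onto glucose minimal agar. Plates were incubated 48 h at 37 °C and His+ revertants counted. DMSO was the negative control, with strain-appropriate positive controls. Technical triplicates.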

[4] = Genotoxicity in Salmonella typhimurium TA100 at 0.03 to 2.25 ug/plate incubated for 48 hrs in presence of liver S9 fraction by Ames test; type: toxicity, subcellular; conditions: salmonella enterica subsp. enterica serovar typhimurium, s9, 48 h; procedure, shortened: as §2
Trypanosoma cruzi [5] = test: Antitrypanosomal activity against Trypanosoma cruzi Arequipa trypomastigotes infected in BALB/c mouse assessed as reduction in splenomegaly by measuring weight percent of spleens […] at 100 mg/kg, po dosed on alternating days (7 to 15 days post infection) by PCR analysis (reference value: 1.603%); type: functional
[6] = Genotoxicity in Salmonella typhimurium TA1537 at 0.03 to 2.25 ug/plate incubated for 48 hrs in absence of liver S9 fraction by Ames test; type: toxicity; conditions: salmonella enterica subsp. enterica serovar typhimurium, s9, 48 h; procedure, shortened: as §2
Trypanosoma cruzi [7] = test: Antitrypanosomal activity against Trypanosoma cruzi Tulahuen amastigote forms infected in African green monkey Vero cells incubated for 72 hrs by Giemsa staining based micrscopy; type: functional, organism-based
Procedure, shortened: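 Vero cells (RPMI, 10% inactivated FBS, 37 °C, 5% CO2) were seeded at 1×10^4/well on coverslips and cultured 2 days. They were infected 24 h with metacyclic forms at 10:1. After washing off free parasites, drugs were added at 0.1–100 µM for 72 h. Slides were methanol-fixed and Giemsa-stained; amastigotes were counted in 200 host cells versus untreated. IC50 was calculated.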

Trypanosoma cruzi [8] = test: Antitrypanosomal activity against Trypanosoma cruzi Arequipa trypomastigotes infected in BALB/c mouse assessed as reduction in mouse mortality measured during acute phase (days 0 to 40 post infection) at 50 to 100 mg/kg, po dosed on alternating days (7 to 15 days post infection); type: functional, organism-based; conditions: dose 50-100 mg/kg
Trypanosoma cruzi [9] = test: Antitrypanosomal activity against Trypanosoma cruzi Tulahuen trypomastigote froms infected in mouse blood incubated for 24 hrs by Neubauer chamber based assay; type: functional, organism-based
Procedure, shortened: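 Mouse blood taken at peak parasitemia (day 7) was diluted with uninfected blood to 4×10^6 trypomastigotes/mL, then 1:2 in RPMI 1640. Drugs from DMSO stocks were added at 1, 10, 25, 50 and 100 µM and incubated 24 h at 4–8 °C. Parasites were counted in a Neubauer chamber in triplicate. IC50 was calculated versus control.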

Trypanosoma cruzi [10] = test: Inhibition of Trypanosoma cruzi Arequipa Fe-SOD at <50 uM by NBT dye based spectrophotometry; conditions: dose microM <50
Procedure, shortened: (§3)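 Fe-SOD source: Arequipa epimastigote homogenate (STE buffer pH 7.8, sonication, centrifugation, supernatant; protein by Bradford); CuZn-SOD was commercial human erythrocyte enzyme. Activity was measured as NBT reduction by superoxide in 50 mM potassium phosphate pH 7.8, with compounds at 5 concentrations (1–100 µM). A560 was read before and after 10 min under lamp light with stirring. Three rate determinations; Newman–Keuls test.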

[11] = molecular target: Superoxide dismutase [Cu-Zn] (Homo sapiens, UniProt P00441); test: Inhibition of human erythrocyte CuZn-SOD by NBT dye based spectrophotometry; procedure, shortened: as §3
Chain of Superoxide dismutase [Cu-Zn] (P00441 whole entry): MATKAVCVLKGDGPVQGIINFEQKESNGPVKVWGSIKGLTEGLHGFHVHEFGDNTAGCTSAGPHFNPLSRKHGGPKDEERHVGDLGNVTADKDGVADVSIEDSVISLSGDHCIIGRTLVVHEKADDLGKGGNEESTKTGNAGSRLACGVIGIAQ

Trypanosoma cruzi [12] = test: Antitrypanosomal activity against Trypanosoma cruzi Arequipa trypomastigotes infected in BALB/c mouse assessed as parasitemia re-activation level measured during chronic phase ( day 90 post infection) at 50 mg/kg, po dosed on alternating days (7 to 15 days post infection) relative to acute phase infection (reference value: […]%); type: functional
Trypanosoma cruzi [13] = test: Antitrypanosomal activity against Trypanosoma cruzi Arequipa trypomastigotes infected in BALB/c mouse assessed as reduction in parasitemia measured during acute phase (days 0 to 40 post infection) at 50 to 100 mg/kg, po dosed on alternating days (7 to 15 days post infection); type: functional, organism-based; conditions: dose 50-100 mg/kg
Procedure, shortened: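 Female BALB/c mice (8–10 weeks, 25–30 g; groups of six) were infected i.p. with 5×10^5 Arequipa blood trypomastigotes. Dosing was oral, 50 or 100 mg/kg/day, on 5 alternating days (days 7–15 pi), alongside untreated and reference-drug groups. Parasitemia was counted in 5 µL mandibular-vein blood by Neubauer chamber through day 40 pi. Data are means ± SD of six mice.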

Vero = test: Cytotoxicity in African green monkey Vero cells incubated for 72 hrs; type: cell-based; conditions: Chlorocebus sabaeus
Trypanosoma cruzi [14] = test: Antitrypanosomal activity against Trypanosoma cruzi Tulahuen epimastigote forms incubated for 72 hrs by hemocytometry; type: functional, organism-based
Procedure, shortened: (§4)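 Epimastigotes grown in MTL medium with 10% inactivated FBS at 28 °C. Compounds were dissolved in DMSO (0.01% v/v) and added at 0.1–100 µM for 72 h. Parasites were counted in a Neubauer chamber. IC50 (50% growth inhibition) was derived by linear regression of Kc values. Values are averages of four determinations.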

Trypanosoma cruzi [15] = test: Antitrypanosomal activity against Trypanosoma cruzi Arequipa epimastigote forms incubated for 72 hrs by hemocytometry; type: functional, organism-based; procedure, shortened: as §4
Trypanosoma cruzi [16] = test: as §1, with “stomach” for “heart”, “at” for “at 50 to”; type: functional, organism-based
Trypanosoma cruzi [17] = test: Antitrypanosomal activity against Trypanosoma cruzi Arequipa trypomastigotes infected in BALB/c mouse assessed as reduction in parasitemia level in heart measured during acute phase (days 0 to 40 post infection) at 100 mg/kg, po dosed on alternating days (7 to 15 days post infection) by PCR analysis; type: functional, organism-based

IC50 (Trypanosoma cruzi [7])	IC50 (Trypanosoma cruzi [9])	inhibition (Trypanosoma cruzi [10])	IC50 [11]	IC50 (Trypanosoma cruzi [14])	IC50 (Trypanosoma cruzi [15])	SMILES	inhibition (INH) (Trypanosoma cruzi [1])	Activity (Trypanosoma cruzi [2])	Activity [3]	Activity [4]	Spleen weight percent (Trypanosoma cruzi [5])	Activity [6]	Activity (Trypanosoma cruzi [8])	Activity (Trypanosoma cruzi [12])	Activity (Trypanosoma cruzi [13])	IC50 (Vero)	Activity (Trypanosoma cruzi [16])	Activity (Trypanosoma cruzi [17])
4.9 µM	1.9 µM	100%	215 µM	0.4 µM	30.7 µM	O=C(CCN1CCN(c2ccc(F)cc2)CC1)c1csc2ccc(F)cc12	47%	Active	Non-Toxic	Non-Toxic	0.825%	Non-Toxic	Active	0%	Active	759 µM	Active	Active
25.8 µM	45.8 µM	–	206 µM	14 µM	51.7 µM	O=C(CCN1CCN(c2ccc(C(F)(F)F)cc2)CC1)c1csc2ccc(F)cc12	68%	Active	Non-Toxic	Non-Toxic	1.041%	Non-Toxic	Active	–	Active	896 µM	Active	Active
